Laboratory results as given in ChEMBL document CHEMBL1782040, “Exceptionally fast uptake and metabolism of cyanidin 3-glucoside by rat kidneys and liver” (J Nat Prod, 2011).

Legend:
[1] = Drug uptake in Wistar rat plasma at 0.67 umol, iv after 0.25 mins by mass spectrometry analysis; type: ADME, organism-based
Outline: (§1)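 Fasted, anaesthetized rats received the anthocyanin in saline as a 0.67 μmol iliac-vein bolus (76 μM in plasma). They were sacrificed at 15 s, 1, 5 or 15 min, and plasma, kidneys, liver, urine and bile were collected. Anthocyanins were methanol-extracted, SPE-cleaned and quantified by MS (tandem MS for trace metabolites), then corrected for recovery measured on spiked blood, homogenates and urine. Amounts assume 8.8 mL plasma, 2.4 g kidney and 7.0 g liver, with urine and bile volumes measured.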

[2] = Drug uptake in Wistar rat plasma at 0.67 umol, iv after 1 min by mass spectrometry analysis; type: ADME, organism-based; outline: as §1
[3] = Drug uptake in Wistar rat plasma at 0.67 umol, iv after 5 mins by mass spectrometry analysis; type: ADME, organism-based; outline: as §1
[4] = Drug uptake in Wistar rat plasma at 0.67 umol, iv after 15 mins by mass spectrometry analysis; type: ADME, organism-based; outline: as §1
Kidney [5] = assay: Drug uptake in Wistar rat kidney assessed by assuming kidney mass was 2.4 gram at 0.67 umol, iv after 0.25 mins by mass spectrometry analysis; type: ADME, organism-based; conditions: in vivo, 15 s
Outline: (§2)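 Cyanidin 3-glucoside in saline was given as one iliac-vein injection (0.67 μmol) to fasting, anaesthetized rats, which were killed at 15 s, 1, 5 or 15 min. Kidneys were homogenized, extracted in methanol, cleaned up by SPE and analysed by LC-MS/MS.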

[6] = Drug uptake in Wistar rat kidney at 0.67 umol, iv after 0.25 mins by mass spectrometry analysis; type: ADME, organism-based; conditions: read-out: Drug uptake; outline: as §2
Kidney [7] = assay: Drug uptake in Wistar rat kidney assessed by assuming kidney mass was 2.4 gram at 0.67 umol, iv after 1 min by mass spectrometry analysis; type: ADME, organism-based; conditions: in vivo; outline: as §2
[8] = Drug uptake in Wistar rat kidney at 0.67 umol, iv after 1 min by mass spectrometry analysis; type: ADME, organism-based; conditions: read-out: Drug uptake; outline: as §2
Kidney [9] = assay: Drug uptake in Wistar rat kidney assessed by assuming kidney mass was 2.4 gram at 0.67 umol, iv after 5 mins by mass spectrometry analysis; type: ADME, organism-based; conditions: in vivo; outline: as §2
[10] = Drug uptake in Wistar rat kidney at 0.67 umol, iv after 5 mins by mass spectrometry analysis; type: ADME, organism-based; conditions: read-out: Drug uptake; outline: as §2
Kidney [11] = assay: Drug uptake in Wistar rat kidney assessed by assuming kidney mass was 2.4 gram at 0.67 umol, iv after 15 mins by mass spectrometry analysis; type: ADME, organism-based; conditions: in vivo, 0.25 h; outline: as §2
[12] = Drug uptake in Wistar rat kidney at 0.67 umol, iv after 15 mins by mass spectrometry analysis; type: ADME, organism-based; conditions: read-out: Drug uptake; outline: as §2
Liver [13] = assay: Drug uptake in Wistar rat liver assessed by assuming liver mass was 7 grams at 0.67 umol, iv after 0.25 mins by mass spectrometry analysis; type: ADME, organism-based; conditions: in vivo, 15 s
Outline: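 Fasting, anaesthetized rats received cyanidin 3-glucoside in saline into the iliac vein (0.67 μmol) and were killed at 15 s, 1, 5 or 15 min. Liver homogenates were methanol-extracted, cleaned up by SPE and quantified by LC-MS/MS.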

[14] = Drug uptake in Wistar rat liver at 0.67 umol, iv after 0.25 mins by mass spectrometry analysis; type: ADME, organism-based; conditions: read-out: Drug uptake; outline: as §1
Liver [15] = assay: Drug uptake in Wistar rat liver assessed by assuming liver mass was 7 grams at 0.67 umol, iv after 1 min by mass spectrometry analysis; type: ADME, organism-based; conditions: in vivo; outline: as §1
[16] = Drug uptake in Wistar rat liver at 0.67 umol, iv after 1 min by mass spectrometry analysis; type: ADME, organism-based; conditions: read-out: Drug uptake; outline: as §1
Liver [17] = assay: Drug uptake in Wistar rat liver assessed by assuming liver mass was 7 grams at 0.67 umol, iv after 5 mins by mass spectrometry analysis; type: ADME, organism-based; conditions: in vivo; outline: as §1
[18] = Drug uptake in Wistar rat liver at 0.67 umol, iv after 5 mins by mass spectrometry analysis; type: ADME, organism-based; conditions: read-out: Drug uptake; outline: as §1
Liver [19] = assay: Drug uptake in Wistar rat liver assessed by assuming liver mass was 7 grams at 0.67 umol, iv after 15 mins by mass spectrometry analysis; type: ADME, organism-based; conditions: in vivo, 0.25 h; outline: as §1
[20] = Drug uptake in Wistar rat liver at 0.67 umol, iv after 15 mins by mass spectrometry analysis; type: ADME, organism-based; conditions: read-out: Drug uptake; outline: as §1
[21] = Elimination rate constant in Wistar rat plasma at 0.67 umol, iv; type: ADME, cell-free
Outline: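 Rats received a 0.67 μmol iliac-vein bolus in saline under anaesthesia. Plasma amounts (nmol) at 15 s, 1, 5 and 15 min were obtained by recovery-corrected MS and fitted to y = y0 + a·e^(−kt). k is the first-order elimination constant, y0 the steady-state amount, and a the extrapolated t0 amount minus y0.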

[22] = Drug uptake in Wistar rat urine assessed by assuming plasma volume was 8.8 mL at 0.67 umol, iv after 15 mins by mass spectrometry analysis; type: ADME, organism-based; conditions: in vivo, 0.25 h; outline: as §1
[23] = Drug uptake in Wistar rat urine at 0.67 umol, iv after 15 mins by mass spectrometry analysis; type: ADME, organism-based; conditions: read-out: Drug uptake; outline: as §1
[24] = Drug uptake in Wistar rat bile assessed by assuming plasma volume was 8.8 mL at 0.67 umol, iv after 15 mins by mass spectrometry analysis; type: ADME, organism-based; conditions: in vivo, 0.25 h
[25] = Drug uptake in Wistar rat bile at 0.67 umol, iv after 15 mins by mass spectrometry analysis; type: ADME, organism-based; conditions: read-out: Drug uptake
Outline: (§3)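 Cyanidin 3-glucoside in saline was injected into the iliac vein of fasting, anaesthetized rats (0.67 μmol; 76 μM in plasma). Urine and bile were collected to 15 min, and their volumes were measured. Anthocyanin levels were measured by LC-MS and corrected for recovery from spiked standards. Amounts are given per collected volume (n = 9 urine, n = 4 bile).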

[26] = Drug excretion in Wistar rat urine at 0.67 umol, iv after 15 mins by mass spectrometry analysis; type: ADME, organism-based; conditions: read-out: Activity; outline: as §3
[27] = Drug excretion in Wistar rat bile at 0.67 umol, iv after 15 mins by mass spectrometry analysis; type: ADME, organism-based; conditions: read-out: Activity; outline: as §3
Nucleic Acid [28] = assay: Ratio of drug uptake in urine to kidney in Wistar rat at 0.67 umol, iv after 15 mins by mass spectrometry analysis; type: ADME, organism-based; conditions: in vivo, 0.25 h
Outline: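 Fasting anaesthetized rats got 0.67 μmol anthocyanin in saline into the iliac vein (about 76 μM in plasma) and were killed at 15 min. Urine (volume measured) and kidneys (2.4 g assumed) were extracted in methanol and cleaned by SPE. Analytes were quantified by LC-tandem MS, corrected for recovery from spiked matrices, n = 9 rats.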

Nucleic Acid [29] = assay: Ratio of drug uptake in bile to liver in Wistar rat at 0.67 umol, iv after 15 mins by mass spectrometry analysis; type: ADME, organism-based; conditions: in vivo, 0.25 h
Plasma [30] = assay: Metabolic stability in Wistar rat assessed as parent compound level in plasma at 0.67 umol, iv after 0.25 mins by mass spectrometry analysis; type: ADME, organism-based; conditions: in vivo, 15 s; outline: as §1
Plasma [31] = assay: Metabolic stability in Wistar rat assessed as parent compound level in plasma at 0.67 umol, iv after 1 min by mass spectrometry analysis; type: ADME, organism-based; conditions: in vivo; outline: as §1
Plasma [32] = assay: Metabolic stability in Wistar rat assessed as parent compound level in plasma at 0.67 umol, iv after 5 mins by mass spectrometry analysis; type: ADME, organism-based; conditions: in vivo; outline: as §1
Plasma [33] = assay: Metabolic stability in Wistar rat assessed as parent compound level in plasma at 0.67 umol, iv after 15 mins by mass spectrometry analysis; type: ADME, organism-based; conditions: in vivo, 0.25 h; outline: as §1
Kidney [34] = assay: Metabolic stability in Wistar rat assessed as parent compound level in kidney at 0.67 umol, iv after 0.25 mins by mass spectrometry analysis; type: ADME, organism-based; conditions: in vivo, 15 s; outline: as §1
Kidney [35] = assay: Metabolic stability in Wistar rat assessed as parent compound level in kidney at 0.67 umol, iv after 1 min by mass spectrometry analysis; type: ADME, organism-based; conditions: in vivo; outline: as §1
Kidney [36] = assay: Metabolic stability in Wistar rat assessed as parent compound level in kidney at 0.67 umol, iv after 5 mins by mass spectrometry analysis; type: ADME, organism-based; conditions: in vivo; outline: as §1
Kidney [37] = assay: Metabolic stability in Wistar rat assessed as parent compound level in kidney at 0.67 umol, iv after 15 mins by mass spectrometry analysis; type: ADME, organism-based; conditions: in vivo, 0.25 h; outline: as §1
Liver [38] = assay: Metabolic stability in Wistar rat assessed as parent compound level in liver at 0.67 umol, iv after 0.25 mins by mass spectrometry analysis; type: ADME, organism-based; conditions: in vivo, 15 s; outline: as §1
Liver [39] = assay: Metabolic stability in Wistar rat assessed as parent compound level in liver at 0.67 umol, iv after 1 min by mass spectrometry analysis; type: ADME, organism-based; conditions: in vivo; outline: as §1
Liver [40] = assay: Metabolic stability in Wistar rat assessed as parent compound level in liver at 0.67 umol, iv after 5 mins by mass spectrometry analysis; type: ADME, organism-based; conditions: in vivo; outline: as §1
Liver [41] = assay: Metabolic stability in Wistar rat assessed as parent compound level in liver at 0.67 umol, iv after 15 mins by mass spectrometry analysis; type: ADME, organism-based; conditions: in vivo, 0.25 h; outline: as §1
[42] = Metabolic stability in Wistar rat assessed as parent compound level in urine at 0.67 umol, iv after 15 mins by mass spectrometry analysis; type: ADME, organism-based; conditions: in vivo, 0.25 h; outline: as §1
[43] = Metabolic stability in Wistar rat assessed as parent compound level in bile at 0.67 umol, iv after 15 mins by mass spectrometry analysis; type: ADME, organism-based; conditions: in vivo, 0.25 h; outline: as §1
Nucleic Acid [44] = assay: Ratio of drug uptake in kidney to liver in Wistar rat assessed as level at 0.67 umol, iv by mass spectrometry analysis; conditions: in vivo
Nucleic Acid [45] = assay: Ratio of drug uptake in kidney to liver in Wistar rat assessed as cyanidin 3-glucoside level at 0.67 umol, iv after 15 mins by mass spectrometry analysis; conditions: in vivo, 0.25 h

concentration at 15 s [1]: 18.2 µM | concentration at 1 min [2]: 5.7 µM | concentration at 5 min [3]: 1.6 µM | concentration at 0.25 h [4]: 1.6 µM | Drug uptake (Kidney [5]): 27.1 nmol | concentration at 15 s [6]: 11.3 µM | Drug uptake (Kidney [7]): 29.8 nmol | concentration at 1 min [8]: 12.4 µM | Drug uptake (Kidney [9]): 10.7 nmol | concentration at 5 min [10]: 4.5 µM | Drug uptake (Kidney [11]): 10.6 nmol | concentration at 0.25 h [12]: 4.4 µM | Drug uptake (Liver [13]): 2.5 nmol | concentration at 15 s [14]: 0.4 µM | Drug uptake (Liver [15]): 2.5 nmol | concentration at 1 min [16]: 0.4 µM | Drug uptake (Liver [17]): 0.1 nmol | concentration at 5 min [18]: 0.02 µM | Drug uptake (Liver [19]): 0.4 nmol | concentration at 0.25 h [20]: 0.1 µM | k el [21]: 0.0317 s⁻¹ | Drug uptake [22]: 41.3 nmol | concentration at 0.25 h [23]: 317 µM | Drug uptake [24]: 0.4 nmol | concentration at 0.25 h [25]: 2.3 µM | dose excreted at 0.25 h [26]: 6.2% | dose excreted at 0.25 h [27]: < 0.1% | Ratio (Nucleic Acid [28]): 71.9 | Ratio (Nucleic Acid [29]): 34.2 | Stability (Plasma [30]): 171.2 nmol | Stability (Plasma [31]): 55.8 nmol | Stability (Plasma [32]): 17.2 nmol | Stability (Plasma [33]): 19.7 nmol | Stability (Kidney [34]): 73.1 nmol | Stability (Kidney [35]): 130.8 nmol | Stability (Kidney [36]): 52 nmol | Stability (Kidney [37]): 62.7 nmol | Stability (Liver [38]): 43.6 nmol | Stability (Liver [39]): 84.4 nmol | Stability (Liver [40]): 34.6 nmol | Stability (Liver [41]): 32.3 nmol | Stability [42]: 141 nmol | Stability [43]: 58.9 nmol | Ratio (Nucleic Acid [44]): 12 | Ratio (Nucleic Acid [45]): 37
SMILES: OC[C@H]1O[C@@H](Oc2cc3c(O)cc(O)cc3[o+]c2-c2ccc(O)c(O)c2)[C@H](O)[C@@H](O)[C@@H]1O [KUROMANIN]
